Laboratory results published in ChEMBL document CHEMBL1135816, “6-Aryl-1,4-dihydro-benzo[d][1,3]oxazin- 2-ones: a novel class of potent, selective, and orally active nonsteroidal progesterone receptor antagonists” (J Med Chem, 2002).

Columns and labels:
[1] = molecular target: T1, Progesterone receptor (Homo sapiens, UniProt P06401); assay: Antagonist activity against progesterone receptor (PR) in an assay using PRE-luciferase plasmid co-transfected CV-1 cells; format: functional, cell-based
T1 sequence (P06401 whole entry): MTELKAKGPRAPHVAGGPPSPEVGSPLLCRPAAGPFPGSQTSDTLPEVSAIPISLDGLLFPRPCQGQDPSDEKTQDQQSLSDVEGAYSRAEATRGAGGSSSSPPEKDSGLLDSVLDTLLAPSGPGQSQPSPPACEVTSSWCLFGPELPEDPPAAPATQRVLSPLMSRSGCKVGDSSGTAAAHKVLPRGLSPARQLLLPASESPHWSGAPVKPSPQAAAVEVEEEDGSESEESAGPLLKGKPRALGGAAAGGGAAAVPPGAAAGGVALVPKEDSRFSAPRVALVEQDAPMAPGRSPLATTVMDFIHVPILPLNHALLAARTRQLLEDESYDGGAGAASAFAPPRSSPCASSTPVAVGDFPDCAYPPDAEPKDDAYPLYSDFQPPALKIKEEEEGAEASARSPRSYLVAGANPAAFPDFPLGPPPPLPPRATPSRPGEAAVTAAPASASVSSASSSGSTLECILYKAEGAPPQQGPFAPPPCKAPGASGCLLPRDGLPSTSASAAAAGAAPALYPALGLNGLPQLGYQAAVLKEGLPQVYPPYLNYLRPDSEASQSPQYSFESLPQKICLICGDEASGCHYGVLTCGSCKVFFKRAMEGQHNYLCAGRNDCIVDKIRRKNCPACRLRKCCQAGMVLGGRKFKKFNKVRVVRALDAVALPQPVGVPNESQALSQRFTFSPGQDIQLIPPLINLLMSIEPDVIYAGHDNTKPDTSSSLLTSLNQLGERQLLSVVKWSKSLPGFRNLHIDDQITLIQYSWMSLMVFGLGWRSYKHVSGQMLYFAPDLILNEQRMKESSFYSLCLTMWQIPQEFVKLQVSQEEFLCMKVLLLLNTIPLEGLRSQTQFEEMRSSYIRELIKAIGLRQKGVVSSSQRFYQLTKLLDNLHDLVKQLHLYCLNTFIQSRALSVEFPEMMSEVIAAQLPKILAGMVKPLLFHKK
In short: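 CV-1 cells cotransfected with hPR and PRE-luciferase plasmids, luciferase read-out; IC50 averaged from at least duplicate determinations.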

[2] = molecular target: T1, Progesterone receptor; assay: Antagonist activity against progesterone receptor (PR) in an alkaline phosphatase assay in the T47D human breast carcinoma cell line; format: functional, cell-based
[3] = molecular target: T2, Progesterone receptor (Rattus norvegicus) (UniProt Q63449); assay: Inhibitory activity against progesterone receptor (PR) in ovariectomized mature female rat decidualization model; format: functional
T2 sequence (whole entry): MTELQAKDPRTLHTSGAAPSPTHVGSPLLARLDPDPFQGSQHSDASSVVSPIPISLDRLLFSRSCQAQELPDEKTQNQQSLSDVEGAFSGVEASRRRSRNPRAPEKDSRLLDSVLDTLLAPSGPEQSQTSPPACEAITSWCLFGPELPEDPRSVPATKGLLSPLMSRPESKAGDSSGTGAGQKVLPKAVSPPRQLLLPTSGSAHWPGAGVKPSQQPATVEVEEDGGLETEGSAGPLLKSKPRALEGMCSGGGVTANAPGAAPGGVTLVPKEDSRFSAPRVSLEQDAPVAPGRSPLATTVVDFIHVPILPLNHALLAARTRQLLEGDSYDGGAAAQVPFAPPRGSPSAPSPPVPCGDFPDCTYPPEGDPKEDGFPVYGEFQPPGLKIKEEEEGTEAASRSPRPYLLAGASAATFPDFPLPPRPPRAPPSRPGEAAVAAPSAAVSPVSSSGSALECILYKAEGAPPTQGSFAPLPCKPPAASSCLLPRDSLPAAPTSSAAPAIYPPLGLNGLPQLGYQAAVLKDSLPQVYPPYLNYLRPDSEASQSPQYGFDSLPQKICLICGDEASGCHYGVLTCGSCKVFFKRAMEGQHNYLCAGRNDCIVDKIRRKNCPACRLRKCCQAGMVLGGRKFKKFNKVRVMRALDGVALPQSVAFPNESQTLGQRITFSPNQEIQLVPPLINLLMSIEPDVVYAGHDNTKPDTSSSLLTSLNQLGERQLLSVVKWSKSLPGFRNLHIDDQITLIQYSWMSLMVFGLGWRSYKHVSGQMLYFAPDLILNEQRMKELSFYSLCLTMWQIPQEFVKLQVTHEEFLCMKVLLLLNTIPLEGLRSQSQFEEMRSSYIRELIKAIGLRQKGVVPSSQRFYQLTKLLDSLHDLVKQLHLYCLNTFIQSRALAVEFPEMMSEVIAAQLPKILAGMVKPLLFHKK
In short: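 Ovariectomized mature rats dosed orally for 7 days, with progesterone 5.6 mg/kg SC given alongside; vehicle-only controls. Decidual response (D/C) measured 24 h after the final treatment, seven animals per point. ED50 averaged from at least duplicate determinations.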

[4] = molecular target: T2, Progesterone receptor (Rattus norvegicus); assay: inhibitory activity against progesterone receptor (PR) in ovariectomized mature female rat complement C3 model; format: functional
In short: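 Adult ovariectomized rats given oral doses; read-out is reversal of progestin down-regulation of estrogen-induced complement C3 synthesis in uterine epithelium. ED50 averaged from at least duplicate determinations.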

[5] = Plasma clearance (Cl) for the compound in female rats for a dose of 1 mg/kg administered intravenously; format: ADME, organism-based; set-up: dose 1 mg/kg, route intravenous; conditions: rat, iv, read-out: Clp (converted)
[6] = Half life in female rats for a dose of 1 mg/kg administered intravenously.; format: ADME, organism-based; set-up: dose 1 mg/kg, route intravenous; conditions: rat, in vivo, iv
[7] = Area under the curve (AUC) for the compound in female rats for a dose of 1 mg/kg administered intravenously.; format: ADME, organism-based; set-up: dose 1 mg/kg, route intravenous; conditions: rat, in vivo, iv
[8] = molecular target: T1, Progesterone receptor; assay: Agonist activity against progesterone receptor (PR) in an alkaline phosphatase assay in the T47D human breast carcinoma cell line; format: functional, cell-based
In short: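 T47D human breast carcinoma cells scored for PR agonism via alkaline phosphatase read-out; EC50 taken as the mean of at least duplicate determinations.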

Work on CC1(C)OC(=O)Nc2ccc(-c3ccc(Cl)cc3)cc21 yielded an IC50 [1] of 642 nM and an IC50 [2] of 30 nM.

CC1(C)OC(=O)Nc2c(F)cc(-c3cc(F)cc(C#N)c3)cc21 showed an ED50 [3] of 0.6 mg/kg, an IC50 [1] of 98.8 nM and an IC50 [2] of 26.2 nM.

CC#C[C@]1(O)CC[C@H]2[C@@H]3CCC4=CC(=O)CCC4=C3[C@@H](c3ccc(N(C)C)cc3)C[C@@]21C showed an ED50 [3] of 0.3 mg/kg and an ED50 [4] of 1.7 mg/kg.

With COc1cccc(-c2ccc3c(c2)C(C)(C)OC(=O)N3)c1 the IC50 [1] was 38.3 nM and the IC50 [2] was 19.5 nM.

CC1(C)OC(=O)Nc2ccc(-c3ccc(F)c(C#N)c3)cc21 gave an IC50 [2] of 15.1 nM.

Compound CC1(C)OC(=O)Nc2ccc(-c3cccc(C#N)c3)cc21 has an ED50 [3] of 7 mg/kg, a clearance [5] of 36.3 mL/min/kg and an IC50 [1] of 9.9 nM. It also gave a half-life [6] of 36 min, an IC50 [2] of 17 nM and an AUC [7] of 460 ng·h/mL.

Compound CC1(C)OC(=O)Nc2ccc(-c3cc(F)cc(Cl)c3)cc21 has an ED50 [3] of 2 mg/kg, an IC50 [1] of 2.6 nM and an EC50 [8] of 500 nM.

Compound CC1(C)OC(=O)Nc2ccc(-c3cccc(Cl)c3)cc21 has an ED50 [3] greater than 30 mg/kg, an IC50 [1] of 9.3 nM and an IC50 [2] of 30 nM.

In the case of CC1(C)OC(=O)Nc2ccc(-c3cccc(F)c3)cc21, the ED50 [3] is reported as 1.5 mg/kg, the IC50 [1] is reported as 3.8 nM and the IC50 [2] is reported as 8.2 nM.

CC1(C)OC(=O)Nc2ccc(-c3ccccc3Cl)cc21 showed an IC50 [1] of 500 nM and an IC50 [2] of 300 nM.
